Test results published in ChEMBL document CHEMBL2034843, “3α-Hydroxymasticadienonic acid as an antiproliferative agent that impairs mitochondrial functions” (J Nat Prod, 2012).
The source made the active and inactive calls.

Experiments:
Rattus norvegicus [1] = species on record: Rattus norvegicus; experiment: Induction of mitochondrial dysfunction in rat liver mitochondria assessed as increase in colloid-osmotic swelling at 10 uM by spectrophotometric analysis in presence of 50 uM Ca2+; type: functional
Procedure, shortened: (§1)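 Absorbance change at 540 nm of rat liver mitochondrial suspensions (1 mg protein/mL, 20 °C, succinate/rotenone energized, 250 mM sucrose, 10 mM HEPES pH 7.4, 1 mM phosphate); a fall in absorbance taken as swelling. Ca2+ at 50, 70 or 90 μM as specified, or omitted. Runs repeated at least four times.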

Rattus norvegicus [2] = species on record: Rattus norvegicus; experiment: Induction of mitochondrial dysfunction in rat liver mitochondria assessed as increase in colloid-osmotic swelling at 10 uM by spectrophotometric analysis in presence of 50 uM Ca2+ and N-ethylmaleimide; type: functional
Procedure, shortened: (§2)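 Swelling read as the 540 nm absorbance decrease in succinate-energized rat liver mitochondria (1 mg protein/mL, 20 °C, pH 7.4 sucrose/HEPES medium) with 50 μM Ca2+. Added agents where indicated: 1 μM CsA, 5 μM bongkrekic acid, 1 mM ADP, 2 μM ruthenium red, 10 μM NEM, 1 mM DTE. At least five repeats.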

Rattus norvegicus [3] = species on record: Rattus norvegicus; experiment: Induction of mitochondrial bioenergetics dysfunction in ADP-stimulated rat liver mitochondria assessed as decrease in oxygen consumption at 10 to 50 uM by using clark electrode; type: functional
Procedure, shortened: (§3)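 Isolated rat liver mitochondria (1 mg protein/mL), 20 °C, sucrose/HEPES pH 7.4 medium with 5 mM succinate plus 1.25 μM rotenone and 1 mM phosphate. O2 uptake followed with a Clark electrode; 300 μM ADP added to start state 3. RCI = V3/V4 (state 3 over state 4 rate). Five experiments.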

Rattus norvegicus [4] = species on record: Rattus norvegicus; experiment: Induction of mitochondrial dysfunction in rat liver mitochondria assessed as cytochrome c release at 100 uM after 15 mins by Western blot analysis; type: functional
Procedure, shortened: (§4)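 Mitochondria (1 mg protein/mL) held 15 min at 20 °C in standard succinate/rotenone medium with or without Ca2+, then centrifuged 13000g, 10 min, 4 °C. Supernatants concentrated, resolved by SDS-PAGE (15% for cyt c, 10% for AIF) and immunoblotted with mouse anti-cyt c or rabbit anti-AIF.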

Rattus norvegicus [5] = species on record: Rattus norvegicus; experiment: Induction of mitochondrial dysfunction in rat liver mitochondria assessed as rapid accumulation of Ca2+ at 10 uM by spectrophotometric analysis; type: functional
Procedure, shortened: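 Rat liver mitochondria, isolated by differential centrifugation in sucrose/HEPES/EGTA buffer, were incubated at 1 mg protein/mL and 20 °C. Ca2+ content of mitochondrial pellets was measured by atomic absorption spectroscopy.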

Rattus norvegicus [6] = species on record: Rattus norvegicus; experiment: Induction of mitochondrial dysfunction in Ca2+-stimulated rat liver mitochondria assessed as decrease in mitochondrial redox level at 10 uM after 15 mins by absorption spectrophotometric analysis in presence of ADP; type: functional
Procedure, shortened: (§5)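 Mitochondrial protein thiol oxidation assayed per Santos et al. after 15 min incubation of rat liver mitochondria (1 mg protein/mL, 20 °C, succinate/rotenone standard medium). Results as % reduced thiols, mean ± SD, four independent experiments.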

Rattus norvegicus [7] = species on record: Rattus norvegicus; experiment: Induction of mitochondrial dysfunction in rat liver mitochondria assessed as increase in colloid-osmotic swelling at 10 uM by spectrophotometric analysis in presence of 50 uM Ca2+ and AdNT; type: functional; procedure, shortened: as §2
HeLa = experiment: Cytotoxicity against human HeLa cells after 72 hrs by trypan blue assay; type: functional, cell-based
Procedure, shortened: (§6)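 Cells seeded at 4 × 10^4 per well, grown 24 h, then given fresh medium with a range of concentrations and kept a further 72 h at 37 °C in 5% CO2. Viability was read by trypan blue count. IC50 is the concentration giving 50% fewer cells than control cultures, as mean ± SD of at least four experiments. HeLa were grown in F-12 with 10% heat-inactivated FCS; A-431 and HepG2 in DMEM with 10% FBS.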

Rattus norvegicus [8] = species on record: Rattus norvegicus; experiment: Induction of mitochondrial bioenergetics dysfunction in rat liver mitochondria assessed as decrease in respiratory control index at 50 uM by using clark electrode; type: functional; procedure, shortened: as §3
Rattus norvegicus [9] = species on record: Rattus norvegicus; experiment: Induction of mitochondrial dysfunction in rat liver mitochondria assessed as increase in colloid-osmotic swelling at 10 uM by spectrophotometric analysis in presence of 50 uM Ca2+ and dithiothreitol; type: functional; procedure, shortened: as §2
Rattus norvegicus [10] = species on record: Rattus norvegicus; experiment: Induction of mitochondrial dysfunction in rat liver mitochondria assessed as increase in colloid-osmotic swelling at 10 to 100 uM by spectrophotometric analysis; type: functional; procedure, shortened: as §1
Rattus norvegicus [11] = species on record: Rattus norvegicus; experiment: Induction of mitochondrial dysfunction in Ca2+-stimulated rat liver mitochondria assessed as decrease in mitochondrial redox level at 10 uM after 15 mins by absorption spectrophotometric analysis in presence of N-ethylmaleimide; type: functional; procedure, shortened: as §5
Rattus norvegicus [12] = species on record: Rattus norvegicus; experiment: Induction of mitochondrial dysfunction in rat liver mitochondria assessed as cytochrome c release at 100 uM after 15 mins by Western blot analysis in presence of Ca2+; type: functional; procedure, shortened: as §4
HepG2 = experiment: Cytotoxicity against human HepG2 cells after 72 hrs by trypan blue assay; type: functional, cell-based; conditions: HepG2, 72 h; procedure, shortened: as §6
A-431 = experiment: Cytotoxicity against human A431cells after 72 hrs by trypan blue assay; type: functional, cell-based; conditions: A-431, 72 h; procedure, shortened: as §6
Rattus norvegicus [13] = species on record: Rattus norvegicus; experiment: Induction of mitochondrial dysfunction in rat liver mitochondria assessed as apoptosis inducing factor release at 100 uM after 15 mins by Western blot analysis in presence of Ca2+; type: functional; procedure, shortened: as §4
Rattus norvegicus [14] = species on record: Rattus norvegicus; experiment: Induction of mitochondrial dysfunction in rat liver mitochondria assessed as initial uptake of Ca2+ per mg protein at 100 uM measured immediately by spectrophotometric analysis; type: functional
Procedure, shortened: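 Ca2+ movements in rat liver mitochondria (1 mg protein/mL, 20 °C, succinate/rotenone medium) exposed to 70 μM Ca2+; Ca2+ in mitochondrial pellets measured by atomic absorption spectroscopy, uptake expressed per mg protein.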

Rattus norvegicus [15] = species on record: Rattus norvegicus; experiment: Induction of mitochondrial dysfunction in rat liver mitochondria assessed as increase in mitochondrial swelling at < 20 uM by spectrophotometric analysis in presence of 70 uM Ca2+; type: functional; procedure, shortened: as §1
Rattus norvegicus [16] = species on record: Rattus norvegicus; experiment: Hepatoprotective activity in rat liver assessed as inhibition of colloid-osmotic mitochondrial swelling at 100 uM by spectrophotometric analysis in presence of 90 uM Ca2+; type: functional; conditions: Mitochondria; procedure, shortened: as §1
Rattus norvegicus [17] = species on record: Rattus norvegicus; experiment: Induction of mitochondrial dysfunction in rat liver mitochondria assessed as apoptosis inducing factor release at 10 uM after 15 mins by Western blot analysis in presence of Ca2+; type: functional; procedure, shortened: as §4
Rattus norvegicus [18] = species on record: Rattus norvegicus; experiment: Induction of mitochondrial dysfunction in Ca2+-stimulated rat liver mitochondria assessed as decrease in mitochondrial redox level at 10 uM after 15 mins by absorption spectrophotometric analysis in presence of cyclosporin A; type: functional; procedure, shortened: as §5
Rattus norvegicus [19] = species on record: Rattus norvegicus; experiment: Hepatoprotective activity in rat liver mitochondria assessed as inhibition of Ca2+-induced mitochondrial swelling at 100 uM by spectrophotometric analysis; type: functional; procedure, shortened: as §1
Rattus norvegicus [20] = species on record: Rattus norvegicus; experiment: Induction of mitochondrial dysfunction in Ca2+-stimulated rat liver mitochondria assessed as decrease in mitochondrial redox level at 10 uM after 15 mins by absorption spectrophotometric analysis in presence of bongkrekic acid; type: functional; procedure, shortened: as §5
Rattus norvegicus [21] = species on record: Rattus norvegicus; experiment: Induction of mitochondrial dysfunction in rat liver mitochondria assessed as apoptosis inducing factor release at 100 uM after 15 mins by Western blot analysis; type: functional; procedure, shortened: as §4
Rattus norvegicus [22] = species on record: Rattus norvegicus; experiment: Induction of mitochondrial bioenergetics dysfunction in rat liver mitochondria assessed as decrease in respiratory control index at 10 uM by using clark electrode; type: functional; procedure, shortened: as §3
Rattus norvegicus [23] = species on record: Rattus norvegicus; experiment: Induction of mitochondrial dysfunction in rat liver mitochondria assessed as decrease in mitochondrial redox level at 100 uM after 15 mins by absorption spectrophotometric analysis; type: functional; parameters: scale not given: the % may be the effect or the level left; procedure, shortened: as §5

C/C(=C/CC[C@H](C)[C@@H]1CC[C@]2(C)C3=CC[C@H]4C(C)(C)[C@H](O)CC[C@]4(C)[C@H]3CC[C@@]12C)C(=O)O
28.9 µM: IC50 (HeLa)
inactive: Activity (Rattus norvegicus [2]) | Activity (Rattus norvegicus [4]) | Activity (Rattus norvegicus [7]) | Activity (Rattus norvegicus [9]) | Activity (Rattus norvegicus [10]) | Activity (Rattus norvegicus [11]) | Activity (Rattus norvegicus [12]) | Activity (Rattus norvegicus [13]) | Activity (Rattus norvegicus [18]) | Activity (Rattus norvegicus [21])
40 µM: IC50 (A-431)
20 nmol: Activity (Rattus norvegicus [14])
20.1 µM: IC50 (HepG2)
25%: Activity (Rattus norvegicus [23])
active: Activity (Rattus norvegicus [1]) | Activity (Rattus norvegicus [3]) | Activity (Rattus norvegicus [5]) | Activity (Rattus norvegicus [6]) | Activity (Rattus norvegicus [8]) | Activity (Rattus norvegicus [15]) | inhibition (Rattus norvegicus [16]) | Activity (Rattus norvegicus [17]) | inhibition (Rattus norvegicus [19]) | Activity (Rattus norvegicus [20]) | Activity (Rattus norvegicus [22])
